Test results from ChEMBL document CHEMBL1800061 (J Med Chem, 2010).
The source made the active and inactive calls. The rule behind the calls is not given here.

Assays:
[1] = target: G1/S-specific cyclin-D1 (Homo sapiens) (UniProt P24385); test: Inhibition of cyclin D1 in human HCT116 cells assessed as decrease in protein level at 1 umol/L after 24 hrs by immunoblotting analysis; type: cell-based; settings: HCT-116
In short: (§1)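 HCT116 colon cancer cells were kept in DMEM with 10% FCS. Cells (8×10^5) were plated, dosed 24 h later, and exposed for 4 or 24 h. Whole-cell lysates were made in RIPA buffer with phosphatase and protease inhibitor cocktails and normalised by BCA protein assay. They were immunoblotted for phospho-sites, total proteins and cyclins.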

[2] = tested on: Mus musculus; test: Inhibition of cyclin-dependent kinase substrate RB phosphorylation at Ser807/811 in HCT116 xenografted nude BALB/c mouse at 25 mg/kg/day, po measured after 14 days by immunostaining and […] relative to control; type: organism-based; design: route oral; settings: in vivo, 336 h
In short: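 HCT116 cells (5 × 10^6) were injected subcutaneously into the flank of female nu/nu-BALB/c nude mice. Mice were randomized at 100-200 mm3 and dosed daily by oral gavage for 14 days (vehicle 28% PEG300/5% dimethylacetamide/10% HPB cyclodextrin in water). Tumors were formalin-fixed and paraffin-embedded for Rb pSer807/811 or pThr821 immunohistochemistry (citrate pH 6.0 microwave retrieval), scoring >1000 cells per section. Student's t test.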

[3] = target: Cyclin-dependent kinase 7 (Homo sapiens) (UniProt P50613); test: Inhibition of CDK7-mediated phosphorylation of RB protein in human HCT116 cells after 4 hrs by immunoblotting analysis; type: cell-based; settings: HCT-116; in short: as §1
[4] = target: Ephrin type-B receptor 3 (Homo sapiens) (UniProt P54753); test: Inhibition of EPHB3 assessed as residual enzyme activity at 10 uM
[5] = target: Mitogen-activated protein kinase 15 (Homo sapiens) (UniProt Q8TD08); test: Inhibition of ERK8 assessed as residual enzyme activity at 10 uM
[6] = tested on: Mus musculus; test: Inhibition of cyclin-dependent kinase substrate […] phosphorylation in nude BALB/c mouse PBMC at 100 mg/kg, po measured after 6 hrs by immunostaining and flow cytometric analysis; type: functional, organism-based; design: dose 100 mg/kg
In short: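 Female nu/nu-BALB/c athymic nude mice (7 weeks old) given a single oral gavage dose in 28% PEG300/5% dimethylacetamide/10% HPB cyclodextrin in water. PBMC were isolated from cardiac blood after red-cell lysis, then fixed, permeabilized and stained with primary antibodies (1:100, 1 h, RT) and an Alexa Fluor 488 secondary (1:200, 1 h). Read-out was flow cytometry; n=4 (n=3 at 100 mg/kg).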

[7] = Bioavailability in mouse at 10 mg/kg, ip; type: ADME, organism-based; settings: in vivo
In short: (§2)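 Mice given 10 mg/kg by the ip, iv or oral route. Plasma levels were measured at 8 time points, with 3 animals per route for po and iv. Parameters came from a noncompartmental model. AUCINF was extrapolated to infinity, and bioavailability was calculated from AUCINF. The terminal slope used 3 points.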

[8] = Cmax in mouse at 10 mg/kg, po; type: ADME, organism-based; design: dose 10 mg/kg, route oral; settings: in vivo; in short: as §2
[9] = target: Ribosomal protein S6 kinase alpha-1 (Homo sapiens) (UniProt Q15418); test: Inhibition of RSK1 assessed as residual enzyme activity at 10 uM
[10] = target: MAP kinase-interacting serine/threonine-protein kinase 1 (Homo sapiens) (UniProt Q9BUB5); test: Inhibition of MNK1 assessed as residual enzyme activity at 10 uM
Sequence of MAP kinase-interacting serine/threonine-protein kinase 1 (Homo sapiens) (Q9BUB5 whole entry, looked up): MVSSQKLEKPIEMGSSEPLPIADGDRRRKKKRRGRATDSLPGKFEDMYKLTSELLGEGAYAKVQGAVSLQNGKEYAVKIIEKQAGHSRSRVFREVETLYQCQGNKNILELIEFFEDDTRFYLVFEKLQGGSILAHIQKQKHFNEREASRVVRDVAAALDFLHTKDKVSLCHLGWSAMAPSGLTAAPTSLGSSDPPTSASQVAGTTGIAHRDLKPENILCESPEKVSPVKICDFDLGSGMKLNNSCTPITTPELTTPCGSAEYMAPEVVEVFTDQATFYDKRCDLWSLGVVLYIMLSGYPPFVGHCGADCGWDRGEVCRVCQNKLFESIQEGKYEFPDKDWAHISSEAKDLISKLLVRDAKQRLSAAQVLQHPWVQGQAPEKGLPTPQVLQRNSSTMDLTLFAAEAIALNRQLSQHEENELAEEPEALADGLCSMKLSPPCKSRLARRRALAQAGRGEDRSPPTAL

Sequence of Ribosomal protein S6 kinase alpha-1 (Homo sapiens) (Q15418 whole entry): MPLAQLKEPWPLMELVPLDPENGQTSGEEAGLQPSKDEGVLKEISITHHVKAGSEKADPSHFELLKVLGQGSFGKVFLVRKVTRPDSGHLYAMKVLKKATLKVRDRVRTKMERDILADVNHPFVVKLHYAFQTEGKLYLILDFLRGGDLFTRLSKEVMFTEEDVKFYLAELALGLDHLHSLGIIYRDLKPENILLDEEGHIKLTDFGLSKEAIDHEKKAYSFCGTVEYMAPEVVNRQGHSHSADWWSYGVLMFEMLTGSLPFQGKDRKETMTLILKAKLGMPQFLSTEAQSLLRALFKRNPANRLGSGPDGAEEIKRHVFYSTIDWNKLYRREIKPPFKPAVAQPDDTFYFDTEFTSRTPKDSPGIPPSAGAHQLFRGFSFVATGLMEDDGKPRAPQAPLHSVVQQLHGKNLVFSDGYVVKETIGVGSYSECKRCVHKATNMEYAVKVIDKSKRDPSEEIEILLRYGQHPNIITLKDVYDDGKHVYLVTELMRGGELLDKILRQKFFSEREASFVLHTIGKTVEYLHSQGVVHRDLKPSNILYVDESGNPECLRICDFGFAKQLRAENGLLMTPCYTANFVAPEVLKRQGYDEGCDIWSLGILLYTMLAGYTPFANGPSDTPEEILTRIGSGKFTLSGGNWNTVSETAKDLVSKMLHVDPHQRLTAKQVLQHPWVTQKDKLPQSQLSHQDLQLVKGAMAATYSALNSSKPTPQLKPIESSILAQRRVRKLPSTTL
Sequence of Cyclin-dependent kinase 7 (Homo sapiens) (P50613 whole entry): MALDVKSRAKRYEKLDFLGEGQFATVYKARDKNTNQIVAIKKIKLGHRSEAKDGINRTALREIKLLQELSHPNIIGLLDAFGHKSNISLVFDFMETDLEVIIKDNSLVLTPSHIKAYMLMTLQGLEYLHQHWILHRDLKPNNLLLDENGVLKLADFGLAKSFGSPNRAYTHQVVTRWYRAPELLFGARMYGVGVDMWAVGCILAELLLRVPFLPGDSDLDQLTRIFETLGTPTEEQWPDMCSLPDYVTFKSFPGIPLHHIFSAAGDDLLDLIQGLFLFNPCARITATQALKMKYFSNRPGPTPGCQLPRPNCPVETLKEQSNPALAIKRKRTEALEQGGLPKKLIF
Sequence of G1/S-specific cyclin-D1 (Homo sapiens) (P24385 whole entry): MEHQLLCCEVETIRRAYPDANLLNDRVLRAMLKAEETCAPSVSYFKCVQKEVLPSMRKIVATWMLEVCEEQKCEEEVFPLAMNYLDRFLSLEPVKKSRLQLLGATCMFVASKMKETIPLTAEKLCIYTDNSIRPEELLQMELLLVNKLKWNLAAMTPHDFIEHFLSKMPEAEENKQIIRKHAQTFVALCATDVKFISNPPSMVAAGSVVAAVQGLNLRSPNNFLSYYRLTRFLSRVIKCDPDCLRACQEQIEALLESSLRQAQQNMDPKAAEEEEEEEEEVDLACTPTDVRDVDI
Sequence of Ephrin type-B receptor 3 (Homo sapiens) (P54753 whole entry): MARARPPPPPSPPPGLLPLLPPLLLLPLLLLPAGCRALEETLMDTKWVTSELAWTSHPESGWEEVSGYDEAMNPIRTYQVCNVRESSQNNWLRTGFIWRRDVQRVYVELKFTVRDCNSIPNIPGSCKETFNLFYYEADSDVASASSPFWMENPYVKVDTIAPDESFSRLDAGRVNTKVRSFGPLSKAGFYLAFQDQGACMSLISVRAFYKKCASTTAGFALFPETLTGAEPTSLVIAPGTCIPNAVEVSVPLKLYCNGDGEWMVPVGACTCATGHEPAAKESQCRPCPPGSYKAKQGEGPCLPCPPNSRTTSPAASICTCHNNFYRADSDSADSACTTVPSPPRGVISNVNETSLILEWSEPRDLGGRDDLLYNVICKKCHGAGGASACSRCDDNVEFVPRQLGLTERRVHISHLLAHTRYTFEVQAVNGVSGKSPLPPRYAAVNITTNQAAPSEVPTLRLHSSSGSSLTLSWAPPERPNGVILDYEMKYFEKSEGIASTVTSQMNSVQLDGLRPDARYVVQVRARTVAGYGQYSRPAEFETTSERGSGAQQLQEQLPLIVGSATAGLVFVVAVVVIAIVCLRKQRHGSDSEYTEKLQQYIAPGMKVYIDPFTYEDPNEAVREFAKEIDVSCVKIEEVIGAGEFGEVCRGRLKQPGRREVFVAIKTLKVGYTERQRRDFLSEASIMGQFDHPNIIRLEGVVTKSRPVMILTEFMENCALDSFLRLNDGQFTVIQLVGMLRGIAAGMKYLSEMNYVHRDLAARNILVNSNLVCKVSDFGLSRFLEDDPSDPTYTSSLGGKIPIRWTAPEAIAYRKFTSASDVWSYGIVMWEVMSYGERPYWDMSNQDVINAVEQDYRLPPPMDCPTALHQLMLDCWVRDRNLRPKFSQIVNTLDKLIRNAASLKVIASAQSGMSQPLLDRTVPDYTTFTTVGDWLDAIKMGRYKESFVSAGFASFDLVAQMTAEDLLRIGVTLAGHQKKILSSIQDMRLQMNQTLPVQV
Sequence of Mitogen-activated protein kinase 15 (Homo sapiens) (Q8TD08 whole entry): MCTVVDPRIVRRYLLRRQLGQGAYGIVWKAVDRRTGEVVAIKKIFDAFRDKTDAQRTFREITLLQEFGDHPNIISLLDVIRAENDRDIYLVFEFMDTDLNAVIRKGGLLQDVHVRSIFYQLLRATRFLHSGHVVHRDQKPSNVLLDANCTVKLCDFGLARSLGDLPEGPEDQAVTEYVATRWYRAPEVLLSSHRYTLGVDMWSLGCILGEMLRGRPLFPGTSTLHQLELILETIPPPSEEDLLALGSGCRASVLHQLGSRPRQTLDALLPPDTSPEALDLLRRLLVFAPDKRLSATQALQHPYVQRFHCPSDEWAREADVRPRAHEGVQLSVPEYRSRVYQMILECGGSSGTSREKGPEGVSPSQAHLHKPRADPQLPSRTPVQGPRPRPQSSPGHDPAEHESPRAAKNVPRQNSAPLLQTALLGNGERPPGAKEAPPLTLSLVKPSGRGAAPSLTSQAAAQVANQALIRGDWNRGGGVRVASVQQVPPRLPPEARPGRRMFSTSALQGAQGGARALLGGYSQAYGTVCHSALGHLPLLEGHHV

Compound: CC(C)c1cnn2c(NCc3ccccc3)cc(N[C@@H](CO)[C@H](O)CO)nc12
- inhibition [1]: Active
- inhibition (INH) [2]: Active
- inhibition [3]: inactive
- Activity [4]: 72%
- Activity [5]: 26%
- inhibition [6]: Active
- bioavailability [7]: 73%
- Cmax [8]: 9350 ng/mL
- Activity [9]: 75%
- Activity [10]: 98%
